From ChEMBL document CHEMBL1687714, “Genetic analysis of fenhexamid-resistant field isolates of the phytopathogenic fungus Botrytis cinerea” (Antimicrob Agents Chemother, 2008)
Values after ≈ are worked out from the molar mass of the structure shown. Active and inactive are the calls of the source. The rule behind the calls is not given here.

Experiments:
Botrytis cinerea [1] = assay: Antifungal activity against highly fenhexamid-resistant Botrytis cinerea 379a assessed as inhibition of mycelium growth measured over 5 days; type: functional, organism-based; conditions: 120 h
Botrytis cinerea [2] = assay: Antifungal activity against highly fenhexamid-resistant Botrytis cinerea MK3-9 assessed as inhibition of germ tube elongation after 24 hrs; type: functional, organism-based; conditions: MK3-9, 24 h
Botrytis cinerea [3] = assay: Antifungal activity against moderately to slightly fenhexamid-resistant Botrytis cinerea 286 assessed as inhibition of germ tube elongation after 24 hrs; type: functional, organism-based; conditions: Botrytis cinerea, 286, 24 h
Botrytis cinerea [4] = assay: Antifungal activity against Botrytis cinerea B05.10 harboring TELerg F412I mutant assessed as appearance of mycelium growth up to 20 ug/ml; type: functional
Procedure, shortened: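 B05.10 transformants carrying the erg27 allele on the pFTELerg plasmid were grown on rich medium with hygromycin B until conidiation. Spores were spread on YSS (synthetic complete) medium with 50 µg ml–1 hygromycin B and fenhexamid at 1 to 20 µg ml–1. After 7 days at 21°C, spores developing mycelium were scored under the microscope.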

Botrytis cinerea [5] = assay: Antifungal activity against highly fenhexamid-resistant Botrytis cinerea 118 assessed as inhibition of germ tube elongation after 24 hrs; type: functional, organism-based; conditions: Botrytis cinerea, 118, 24 h
Botrytis cinerea [6] = assay: Antifungal activity against highly fenhexamid-resistant Botrytis cinerea 05-AVB assessed as inhibition of mycelium growth measured over 5 days; type: functional, organism-based; conditions: 120 h
Botrytis cinerea [7] = assay: Antifungal activity against HydR3 deficient Botrytis cinerea 453 harboring TELerg F412I mutant at 2 ug/ml relative to wild-type; type: functional, organism-based
Procedure, shortened: (§1)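 In the dominance test, the recipient strains 453b and 286 were transformed with different erg27 alleles. Spores of the transformants were grown on YSS medium containing fenhexamid at different concentrations and 50 µg ml–1 hygromycin B. Parental strains were grown without hygromycin. Growth was scored after 7 days at 21°C.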

Botrytis cinerea [8] = assay: Antifungal activity against moderately to slightly fenhexamid-resistant Botrytis cinerea 202 assessed as inhibition of mycelium growth measured over 5 days; type: functional, organism-based; conditions: Botrytis cinerea, 202, 120 h
Botrytis cinerea [9] = assay: Antifungal activity against HydR3 deficient Botrytis cinerea 453 harboring TELerg N369D mutant at 10 ug/ml relative to wild-type; type: functional, organism-based; procedure, shortened: as §1
Botrytis cinerea [10] = assay: Antifungal activity against highly fenhexamid-resistant Botrytis cinerea 440b assessed as inhibition of mycelium growth measured over 5 days; type: functional, organism-based; conditions: 120 h
Botrytis cinerea [11] = assay: Antifungal activity against fenhexamid-senistive Botrytis cinerea SAS405 assessed as inhibition of germ tube elongation after 24 hrs; type: functional, organism-based; conditions: SAS405, 24 h
Botrytis cinerea [12] = assay: Antifungal activity against highly fenhexamid-resistant Botrytis cinerea 533 assessed as inhibition of mycelium growth measured over 5 days; type: functional, organism-based; conditions: Botrytis cinerea, 533, 120 h
Botrytis cinerea [13] = assay: Antifungal activity against moderately to slightly fenhexamid-resistant Botrytis cinerea 454 assessed as inhibition of mycelium growth measured over 5 days; type: functional, organism-based; conditions: Botrytis cinerea, 454, 120 h
Botrytis cinerea [14] = assay: Antifungal activity against highly fenhexamid-resistant Botrytis cinerea 05-190 assessed as inhibition of germ tube elongation after 24 hrs; type: functional, organism-based; conditions: 05-190, 24 h
Botrytis cinerea [15] = assay: Antifungal activity against highly fenhexamid-resistant Botrytis cinerea MK3-31 assessed as inhibition of germ tube elongation after 24 hrs; type: functional, organism-based; conditions: MK3-31, 24 h
Botrytis cinerea [16] = assay: Antifungal activity against highly fenhexamid-resistant Botrytis cinerea 1837 assessed as inhibition of germ tube elongation after 24 hrs; type: functional, organism-based; conditions: Botrytis cinerea, 1837, 24 h
Botrytis cinerea [17] = assay: Antifungal activity against highly fenhexamid-resistant Botrytis cinerea 214 assessed as inhibition of mycelium growth measured over 5 days; type: functional, organism-based; conditions: Botrytis cinerea, 214, 120 h
Botrytis cinerea [18] = assay: Antifungal activity against fenhexamid-senistive Botrytis cinerea SAS56 assessed as inhibition of mycelium growth measured over 5 days; type: functional, organism-based; conditions: SAS56, 120 h
Botrytis cinerea [19] = assay: Antifungal activity against highly fenhexamid-resistant Botrytis cinerea 379a assessed as inhibition of germ tube elongation after 24 hrs; type: functional, organism-based
Botrytis cinerea [20] = assay: Antifungal activity against moderately to slightly fenhexamid-resistant Botrytis cinerea 221 assessed as inhibition of mycelium growth measured over 5 days; type: functional, organism-based; conditions: Botrytis cinerea, 221, 120 h
Botrytis cinerea [21] = assay: Antifungal activity against moderately to slightly fenhexamid-resistant Botrytis cinerea 57 assessed as inhibition of germ tube elongation after 24 hrs; type: functional, organism-based; conditions: Botrytis cinerea, 57, 24 h
Botrytis cinerea [22] = assay: Antifungal activity against highly fenhexamid-resistant Botrytis cinerea 312 assessed as inhibition of mycelium growth measured over 5 days; type: functional, organism-based; conditions: Botrytis cinerea, 312, 120 h
Botrytis cinerea [23] = assay: Antifungal activity against HydR3 deficient Botrytis cinerea 453 harboring TELerg N369D mutant at 2 ug/ml relative to wild-type; type: functional, organism-based; procedure, shortened: as §1
Botrytis cinerea [24] = assay: Antifungal activity against Botrytis cinerea 286 harboring TELerg S336C mutant at 2 ug/ml relative to wild-type; type: functional, organism-based; procedure, shortened: as §1
Botrytis cinerea [25] = assay: Antifungal activity against highly fenhexamid-resistant Botrytis cinerea 1837 assessed as inhibition of mycelium growth measured over 5 days; type: functional, organism-based; conditions: Botrytis cinerea, 1837, 120 h
Botrytis cinerea [26] = assay: Antifungal activity against fenhexamid-senistive Botrytis cinerea B05.10 assessed as inhibition of germ tube elongation after 24 hrs; type: functional, organism-based; conditions: B05.10, 24 h
Botrytis cinerea [27] = assay: Antifungal activity against moderately to slightly fenhexamid-resistant Botrytis cinerea 453b assessed as inhibition of germ tube elongation after 24 hrs; type: functional, organism-based
Botrytis cinerea [28] = assay: Antifungal activity against HydR3 deficient Botrytis cinerea 453 harboring TELerg F412I mutant at 10 ug/ml relative to wild-type; type: functional, organism-based; procedure, shortened: as §1
Botrytis cinerea [29] = assay: Antifungal activity against moderately to slightly fenhexamid-resistant Botrytis cinerea 365 assessed as inhibition of mycelium growth measured over 5 days; type: functional, organism-based; conditions: Botrytis cinerea, 365, 120 h
Botrytis cinerea [30] = assay: Antifungal activity against moderately to slightly fenhexamid-resistant Botrytis cinerea 365 assessed as inhibition of germ tube elongation after 24 hrs; type: functional, organism-based; conditions: Botrytis cinerea, 365, 24 h
Botrytis cinerea [31] = assay: Antifungal activity against highly fenhexamid-resistant Botrytis cinerea MK5-14 assessed as inhibition of germ tube elongation after 24 hrs; type: functional, organism-based; conditions: MK5-14, 24 h
Botrytis cinerea [32] = assay: Antifungal activity against highly fenhexamid-resistant Botrytis cinerea 520b assessed as inhibition of mycelium growth measured over 5 days; type: functional, organism-based; conditions: 120 h
Botrytis cinerea [33] = assay: Antifungal activity against moderately to slightly fenhexamid-resistant Botrytis cinerea 05-ABA assessed as inhibition of germ tube elongation after 24 hrs; type: functional, organism-based
Botrytis cinerea [34] = assay: Antifungal activity against moderately to slightly fenhexamid-resistant Botrytis cinerea 453b assessed as inhibition of mycelium growth measured over 5 days; type: functional, organism-based; conditions: 120 h
Botrytis cinerea [35] = assay: Antifungal activity against highly fenhexamid-resistant Botrytis cinerea 118 assessed as inhibition of mycelium growth measured over 5 days; type: functional, organism-based; conditions: Botrytis cinerea, 118, 120 h
Botrytis cinerea [36] = assay: Antifungal activity against highly fenhexamid-resistant Botrytis cinerea 506a assessed as inhibition of mycelium growth measured over 5 days; type: functional, organism-based; conditions: 120 h
Botrytis cinerea [37] = assay: Antifungal activity against moderately to slightly fenhexamid-resistant Botrytis cinerea 454 assessed as inhibition of germ tube elongation after 24 hrs; type: functional, organism-based; conditions: Botrytis cinerea, 454, 24 h
Botrytis cinerea [38] = assay: Antifungal activity against highly fenhexamid-resistant Botrytis cinerea 440a assessed as inhibition of germ tube elongation after 24 hrs; type: functional, organism-based
Botrytis cinerea [39] = assay: Antifungal activity against moderately to slightly fenhexamid-resistant Botrytis cinerea 452 assessed as inhibition of germ tube elongation after 24 hrs; type: functional, organism-based; conditions: Botrytis cinerea, 452, 24 h
Botrytis cinerea [40] = assay: Antifungal activity against fenhexamid-senistive Botrytis cinerea SAS56 assessed as inhibition of germ tube elongation after 24 hrs; type: functional, organism-based; conditions: SAS56, 24 h

Molecule `CC1(C(=O)Nc2ccc(O)c(Cl)c2Cl)CCCCC1` [FENHEXAMID] has an EC50 (Botrytis cinerea [1]) greater than 10 µg/mL, an EC50 (Botrytis cinerea [2]) greater than 5 µg/mL and an EC50 (Botrytis cinerea [3]) of 4 µg/mL (≈ 13.2 µM). For the same molecule, the Activity (Botrytis cinerea [4]) was 10%, the EC50 (Botrytis cinerea [5]) was greater than 10 µg/mL and the EC50 (Botrytis cinerea [6]) was 5 µg/mL (≈ 16.5 µM). The Activity (Botrytis cinerea [7]) was “inactive”, the EC50 (Botrytis cinerea [8]) was less than 0.3 µg/mL and the Activity (Botrytis cinerea [9]) was “inactive”. For the same molecule, the EC50 (Botrytis cinerea [10]) was greater than 10 µg/mL, the EC50 (Botrytis cinerea [11]) was less than 0.1 µg/mL and the EC50 (Botrytis cinerea [12]) was 10 µg/mL (≈ 33.1 µM). It also gave an EC50 (Botrytis cinerea [13]) of less than 0.3 µg/mL, an EC50 (Botrytis cinerea [14]) greater than 10 µg/mL and an EC50 (Botrytis cinerea [15]) greater than 5 µg/mL. The EC50 (Botrytis cinerea [16]) was greater than 10 µg/mL, the EC50 (Botrytis cinerea [17]) was greater than 10 µg/mL and the EC50 (Botrytis cinerea [18]) was less than 0.1 µg/mL. It also gave an EC50 (Botrytis cinerea [19]) greater than 10 µg/mL, an EC50 (Botrytis cinerea [20]) of 0.2 µg/mL (≈ 0.662 µM) and an EC50 (Botrytis cinerea [21]) of 2 µg/mL (≈ 6.62 µM). The EC50 (Botrytis cinerea [22]) was greater than 10 µg/mL, the Activity (Botrytis cinerea [23]) was “inactive” and the Activity (Botrytis cinerea [24]) was “inactive”. The EC50 (Botrytis cinerea [25]) was greater than 10 µg/mL, the EC50 (Botrytis cinerea [26]) was less than 0.1 µg/mL and the EC50 (Botrytis cinerea [27]) was 2 µg/mL (≈ 6.62 µM). The Activity (Botrytis cinerea [28]) was “inactive”, the EC50 (Botrytis cinerea [29]) was 0.3 µg/mL (≈ 0.993 µM) and the EC50 (Botrytis cinerea [30]) was 2 µg/mL (≈ 6.62 µM). It also gave an EC50 (Botrytis cinerea [31]) greater than 5 µg/mL, an EC50 (Botrytis cinerea [32]) of 3 µg/mL (≈ 9.93 µM) and an EC50 (Botrytis cinerea [33]) of 0.8 µg/mL (≈ 2.65 µM). It also gave an EC50 (Botrytis cinerea [34]) of 1.5 µg/mL (≈ 4.96 µM), an EC50 (Botrytis cinerea [35]) greater than 10 µg/mL and an EC50 (Botrytis cinerea [36]) greater than 10 µg/mL. The EC50 (Botrytis cinerea [37]) was 0.5 µg/mL (≈ 1.65 µM), the EC50 (Botrytis cinerea [38]) was greater than 10 µg/mL and the EC50 (Botrytis cinerea [39]) was 2.5 µg/mL (≈ 8.27 µM). The EC50 (Botrytis cinerea [40]) was less than 0.1 µg/mL.
